High-throughput results (PubChem BioAssay)
Ecoli rRNA inh = selective bacterial rRNA inhibition in E. coli. E. coli WT GFP vs humanized-ribosome RFP mutants, fluorescence, 24 h; hits give low values; DMSO median 0, no signal -100. GFP signal change (wild-type ribosome), % (test concentration not listed). actives 1.6% (n = 350,000). AID 720706;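 active = significant combined selectivity score with lowered wild-type GFP, culture density cut under 30%, mutant RFP and density less affected; inactive = any of these conditions unmet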
PglD DTNB = inhibitors of Campylobacter jejuni PglD acetyltransferase; actives 0.098% (n = 360,000); inhibition, % at 12.5 µM; purified PglD enzyme, DTNB colorimetric CoA detection; in the data active = inhibition above about 16%, passing the limit was not always enough
Vif imaging = inhibitors of HIV Vif | HEK293T cells, Vif self-association by quenched fluorescence, imaging, 24 h | inhibition, % at 7.49 µM | actives 0.35% (n = 340,000); in the data active = inhibition above about 50%, passing the limit was not always enough
Cneo AK release = causes C. neoformans cell lysis. AID 651654. lysis activity, % at 15 µM. actives 0.2% (n = 360,000). adenylate kinase release luminescence, 4 h; normalised: neutral wells 0, clomiphene wells 100;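 active = mean lysis activity across replicates of at least 80%, whatever share of replicates individually reach that level; inactive = mean lysis activity below 80%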
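Test system: log-phase Cryptococcus neoformans yeast cells. Input: 5 × 10^6 yeast cells/mL. Medium: fresh YPD growth medium. Doses: single dose. Incubation: static 4 h at 37 °C with compound, 1 h detection. Measured by: luminescent adenylate kinase detection reagent. Read-out: signal increase indicating cell lysis. Benchmarks: Clomiphene.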
PGC1a acetyl inh = PGC1a acetylation modulation, inhibitor mode; U2OS PGC1a acetylation, AlphaScreen anti-acetyl-lysine; with virally co-expressed GCN5 acetyltransferase; inhibition, % at 15.6 µM; actives 0.17% (n = 350,000);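 active = every replicate shows inhibition of at least 40%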;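 also: 0% = neutral control wells and 100% = positive control wells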
FGF22 binding-1 = FGF22 (human) thermal shift binding; actives 1.5% (n = 340,000); AID 651658; recombinant FGF22 thermal shift, SYPRO orange fluorescence; percent of sucrose octasulfate shift, DMSO zero; activity (Tm shift, normalised), % at 9.99 µM;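 active = mean Tm shift, scaled 0 neutral to 100 positive control, at about 1.3% or above, every replicate too, limit read from the data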
Target sequence (Q9HCT0 whole entry, looked up): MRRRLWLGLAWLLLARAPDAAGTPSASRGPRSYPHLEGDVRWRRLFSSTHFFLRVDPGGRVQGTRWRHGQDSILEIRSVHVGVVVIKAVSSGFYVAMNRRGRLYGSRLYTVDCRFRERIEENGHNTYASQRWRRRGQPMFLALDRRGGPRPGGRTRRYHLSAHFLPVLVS
FGF22 binding-2 = binds human FGF22 shifting its melting temperature; shares compounds with FGF22 binding-1; recombinant FGF22 thermal shift, SYPRO orange fluorescence; thermal shift activity, °C (ΔTm) at 38 µM; actives 2% (n = 1,000);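 active = fitted rise in melting shift crosses a set limit at or below the top valid dose tested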
SYPRO no-protein = counter-screen for FGF22 binders: compound-only thermal shift, no protein | AC50, µM (titrated, usually from 38 µM) | actives 2% (n = 1,000) | compound-only SYPRO orange thermal shift counter-screen | shares compounds with FGF22 binding-1;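 active = rising signal whose fitted curve reaches the 0.54 level within the top valid dose, showing a melting point, actives reach about 13 µM in these data; inactive = the rest, including activity in the opposite direction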; also: value is where the raw curve crosses a fixed level and not half-maximal
* hit, by the source's call; i = inactive; x = not tested or not shown; ! = not active in a repeat; [ ] = remark or other dose. Sampled rows, rich in hits. Any-hit rate of the full collection: about 2.9%.

SMILES	Ecoli rRNA inh	PglD DTNB	Vif imaging	Cneo AK release	PGC1a acetyl inh	FGF22 binding-1	FGF22 binding-2	SYPRO no-protein
NC(=O)Nc1ccc(C(=O)OCC(=O)Nc2sccc2C(N)=O)cc1	-10	0	-4	-5	x	1.5*	0.045	i
Cc1cccc(S(=O)(=O)N2CCCCN3[C@@H](CO)[C@@H](c4ccc(C#C[C@H](C)O)cc4)[C@@H]3C2)c1	-4	1	x	53	12	1.3*	-0.087[42 µM]	i
O=C(Nc1ccc(F)cc1)N[C@@H]1CC[C@H](CCn2cc(-c3ccc(F)cc3)nn2)O[C@H]1CO	2	-3	x	-2	-11	2.4*	-0.2[42 µM]	i
Cc1cc(C)n(CCN(C)C(=O)c2cc(COc3c(F)cccc3F)on2)n1	9	x	x	x	x	0	x	x
COc1cccc(-c2cnc3c(c2)C(=O)N([C@@H](C)CO)C[C@H](C)[C@H](CN(C)C(=O)CN(C)C)O3)c1	4	5	x	-9	1	0	x	x
O=C(Nc1ccc2nc(-c3ccccc3)[nH]c2c1)c1ccco1	x	-5	-2	-3	-6	x	x	x
CC(C)C#Cc1ccc([C@H]2[C@H](CO)N3C(=O)CN(C(=O)C4CCCCC4)C[C@@H]23)cc1	5	x	x	x	-4	1.6*	0.47	i
C=CCOc1ccc2c(c1)C(=NO)c1cc(OCC=C)ccc1-2	-20	-2	-11	-2	-15	14*	-0.1	i
C[C@H](CO)N1C[C@H](C)[C@@H](CN(C)C)OCCCC[C@H](C)Oc2ccc(NS(C)(=O)=O)cc2C1=O	1	x	x	x	6	x	x	x
COCC(=O)Nc1ccc2c(c1)[C@@H]1C[C@@H](CC(=O)NCc3ccccn3)O[C@@H](CO)[C@@H]1O2	3	6	x	1	-5	1.3*	0.018[42 µM]	i
COCC(=O)N1C[C@H]2[C@@H](c3ccccc31)[C@H](CO)N2C(=O)Nc1ccccc1F	-2	-4	x	54	-2	1.5*	-0.044	i
CS(=O)(=O)C1=NN2C(=N)/C(=C\c3ccc(OC(=O)c4ccco4)cc3)C(=O)N=C2S1	3	-7	0	-5	-8	0	x	x
Cc1cc(NC(=S)Nc2ccccc2)ccc1Br	-30	x	6	x	x	0	x	x
COCC#Cc1cnc2c(c1)C(=O)N([C@H](C)CO)C[C@H](C)[C@@H](CN(C)Cc1ccc(F)cc1)O2	-3	-2	x	6	0	0	x	x
Cc1noc(C)c1NC(=O)Nc1ccc2c(c1)C(=O)N([C@@H](C)CO)C[C@@H](C)[C@H](CN(C)C(=O)C1CCCCC1)OCCCC[C@@H](C)O2	-3	5	x	0	-3	0	x	x
O=C(Nc1ccccc1Cl)N1[C@H](CO)[C@@H]2c3ccccc3NC[C@@H]21	-3	-1	x	-2	7	1.6*	0.068	i
CNC(=S)N/N=C/c1c(C)nn(-c2ccccc2)c1Cl	x	x	-8	x	30	x	x	x
COc1ccc(NS(=O)(=O)c2cc(N=Nc3c(O)[nH]c(=O)[nH]c3=O)ccc2Cl)cc1	5	3	14	0	2	1.4*	-0.08	i
C=CCN(C(=O)c1csnn1)C(C(=O)NC1CCCCC1)c1ccc(Cl)cc1 (stereo not given)	-4	-3	-13	3	-2	1.5*	-0.074	i
COc1ccc(C2=NN(c3ccccc3)C(c3cn(CCC(=O)O)nc3-c3ccccc3)C2)cc1 (stereo not given)	6	x	1	x	-2	2.3*	0.065	i
O=C(Nc1ccc(F)cc1)N[C@@H]1CC[C@H](CCn2cc(-c3ccccc3F)nn2)O[C@H]1CO	-12	-2	x	5	-6	2.9*	0.1	i
Cc1ccc(NC(=O)CN(C)S(=O)(=O)c2cccc3cccnc23)cc1C	2	0	22	-6	x	0	x	x
COc1ccc(NC(=O)N(C)C[C@@H]2Oc3ccc(NS(=O)(=O)c4ccc(OC)cc4)cc3CC(=O)N([C@H](C)CO)C[C@@H]2C)cc1	6	-4	x	3	6	7.6*	-0.035	i
COc1ccc(NC(=O)N(C)C[C@@H]2Oc3ccc(NC(=O)NC(C)C)cc3CC(=O)N([C@H](C)CO)C[C@@H]2C)cc1	1	1	-1	6	12	15*!	0.077	i
CN1CCN(C(=O)c2cc3c(c(-c4cccc(-c5ccc(C(=O)N(C)C)cc5)c4)n2)[C@H](CCO)N([S@@](=O)C(C)(C)C)C3)CC1	4	2	x	-6	11	0	x	x
SMILES	Ecoli rRNA inh	PglD DTNB	Vif imaging	Cneo AK release	PGC1a acetyl inh	FGF22 binding-1	FGF22 binding-2	SYPRO no-protein
COc1cccc(NC(=O)CN(C)C(=O)c2ccc(NC3CC3)c([N+](=O)[O-])c2)c1	-8	0	-1	-2	2	2.6*	0.12	i
COc1ccc(NC(=O)N(C)C[C@H]2Oc3ccc(NC(=O)NC(C)C)cc3CC(=O)N([C@@H](C)CO)C[C@H]2C)cc1	3	2	x	-6	11	0	x	x
CC(=O)c1c(C)nc(-c2ccc(OCC(=O)Nc3ccc(F)cc3)cc2)n1O	-35	0	-14	1	x	2.3*	-0.14	i
COc1cc(/C=N/NC(=O)c2ccncc2)ccc1Oc1ccc([N+](=O)[O-])cn1	26	3	-10	-2	6	0	x	x
CCc1nnc(NS(=O)(=O)c2ccc(NC(=S)NC(=O)/C=C/c3ccc([N+](=O)[O-])cc3)cc2)s1	6	-6	-1	-1	18	2.5*	-0.005	i
O=C(Cc1ccccn1)NCC[C@H]1CC[C@H](NC(=O)c2ccccc2F)[C@@H](CO)O1	5	-2	x	25	3	0	x	x
CCNC(=O)[C@@H]1[C@@H](CO)[C@@H]2Cn3c(cccc3=O)[C@@H]2N1Cc1ccccc1Cl	2	-3	x	40	x	0	x	x
C[C@@H]1CN([C@H](C)CO)C(=O)c2c(c3ccccc3n2C)-c2ccccc2CO[C@H]1CN(C)C(=O)Nc1ccccc1C(F)(F)F	0	x	x	x	x	x	x	x
O=c1c(Cl)c(O)c2cccc3c4ccccc4n1c23	-13	x	-5	x	x	2.3*	0.16	i
COc1ccc(S(=O)(=O)N(C(C)=O)c2ccc(OC(C)=O)c3ccccc23)cc1[N+](=O)[O-]	10	-5	-27	-1	20	1.5*	-0.014	i
